MC4R antag cAMP: antagonists of human melanocortin 4 receptor (MC4R); P32245; MC4R-expressing cells, MTII-stimulated cAMP, LANCE TR-FRET; inhibition, % at 6.5 µM; hit rate 0.48% among 360,000; AID 540295;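 active = inhibition above its plate's cutoff, the mean of tested wells on that plate plus 3 SD, cut at about 29% in these data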;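 also: 0% = Melanotan II alone and 100% = Melanotan II plus saturating MCL0020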
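Test system: U2OS cells stably expressing human melanocortin 4 receptor (MC4R); also added: Melanotan II challenge; compound: 6.5 µM single dose; timing: 30-min compound preincubation, 1-h Melanotan II challenge, 1-h detection, room temperature; signal: Eu-cAMP/anti-cAMP TR-FRET, emission 671 nm; repeats: one well per compound, no replicates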
B2AR ag: human beta-2 adrenergic receptor agonism by FAP; P07550; Am2.2-beta2AR cells, FAP receptor internalization, flow cytometry; response, % (test concentration not listed); hit rate 0.43% among 340,000;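 active = response above a set limit, near 3 SD of response in nonfluorescent compounds, cut at about 42% in these data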
m5-HT2A agonist: mouse HTR2A agonism via beta-arrestin recruitment; hit rate 0.66% among 360,000; activation, % at 7.6 µM; CHO-K1 mHTR2A beta-arrestin complementation, luminescence; percent of 30 µM serotonin response; P35363;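 active = activation above a run cutoff, the mean activation of all tested compounds plus 3 SD, cut at about 14% in these data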;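 also: 0% = plate median of compound wells and 100% = 30 µM serotonin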
Target sequence (P35363 whole entry, looked up): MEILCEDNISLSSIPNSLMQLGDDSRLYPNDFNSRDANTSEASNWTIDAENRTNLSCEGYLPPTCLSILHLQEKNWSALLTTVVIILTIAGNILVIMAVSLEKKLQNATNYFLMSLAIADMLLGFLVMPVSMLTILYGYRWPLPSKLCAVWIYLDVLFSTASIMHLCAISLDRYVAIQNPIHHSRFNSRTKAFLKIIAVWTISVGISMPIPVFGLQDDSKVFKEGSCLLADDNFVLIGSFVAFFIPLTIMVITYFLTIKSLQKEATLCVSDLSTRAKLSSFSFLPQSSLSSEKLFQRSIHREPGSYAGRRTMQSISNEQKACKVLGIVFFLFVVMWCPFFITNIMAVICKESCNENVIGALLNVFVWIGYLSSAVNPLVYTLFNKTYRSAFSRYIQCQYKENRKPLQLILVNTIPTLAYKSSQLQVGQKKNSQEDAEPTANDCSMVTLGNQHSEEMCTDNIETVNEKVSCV
TAAR1 antagonist: human TAAR1 antagonism | AID 624466 | Q96RJ0 | CHO RD-HGA16 TAAR1, Fluo-8 calcium fluorescence, antagonist | hit rate 1.5% among 360,000 | inhibition, % at 3 µM;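 active = inhibition above a per-plate cutoff, the mean inhibition of test compounds on that plate plus 3 SD, cut at about 49% in these data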;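 also: 0% = DMSO plus EC80 beta-PEA response and 100% = DMSO alone without agonist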
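Test system – hTAAR1-expressing CHO RD-HGA16 cells, Gα16-coupled · Reagent – β-PEA at EC80 concentration, post-compound challenge · Compound dosing – 3 µM, single point · Timing – 140 s kinetic read after compound, 140 s after agonist · Detection – Fluo-8 intracellular calcium dye fluorescence, real-time kinetic reads · Control set – DMSO and EC80 PEA controls · Repeats – n of 1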
TAAR1 agonist: human TAAR1 agonism | Q96RJ0 | CHO RD-HGA16 TAAR1, Fluo-8 calcium fluorescence; vehicle wells 0%, saturating PEA agonist 100% | activation, % at 3 µM | hit rate 0.99% among 360,000;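 active = activation above the mean activation of all test compounds in the run plus 3 SD, cut at about 38% in these data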
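System: CHO RD-HGA16 cells carrying human TAAR1 plus Gα16; Incubation: 17-24 h seeding, 75 min 37 °C dye, 30 min RT; Measured by: Fluo-8 fluorescence, 5 s baseline then 140 s kinetic read; Control set: DMSO and PEA EC100; Replication: single well for each compound.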
MC4R ag barr: activates human MC4R beta-arrestin recruitment. P32245. U2OS MC4R beta-arrestin complementation, luminescence; percent of melanotan II response, DMSO zero. hit rate 0.98% among 360,000. activation, % at 8.9 µM. AID 540308;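 active = activation above a per-plate cutoff, the mean activation of sample wells on that plate plus 3 SD, cut at about 8% in these data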
cAMP nonselect: U2OS forskolin cAMP inhibition counter-screen | shares compounds with MC4R antag cAMP | parental U2OS, LANCE TR-FRET | inhibition, % at 6.5 µM | hit rate 26% among 1,600 | AID 602193;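 active = mean inhibition over triplicates above the low-control well mean plus 3 SD, set per campaign, cut at about 13% in these data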;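 also: signal is single emission at 671 nm which falls as cellular cAMP rises; 0% = forskolin-stimulated wells and 100% = buffer without forskolin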
MC4R cAMP antag: human MC4R cAMP antagonism confirmation; AID 602195; shares compounds with MC4R antag cAMP; MC4R-expressing cells, MTII-stimulated cAMP, TR-FRET; hit rate 27% among 1,600; inhibition, % at 6.5 µM; in the data active = inhibition above about 29%;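 also: 0% = agonist stimulated wells alone and 100% = agonist stimulated wells plus saturating reference antagonist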
An asterisk follows results filed as active; nt = no result shown. Only some compounds are listed: those with a hit (about 4.3% of all), similar ones and a draw of the others.

SMILES	MC4R antag cAMP	B2AR ag	m5-HT2A agonist	TAAR1 antagonist	TAAR1 agonist	MC4R ag barr	cAMP nonselect	MC4R cAMP antag
Cc1ccc(-n2nc3c(c2NC(=O)c2ccc(S(=O)(=O)N4CCOCC4)cc2)CSC3)c(C)c1	32*	6	2	nt	nt	1	-1	-2
CC(=O)NCC(c1cccs1)S(=O)(=O)c1ccc(F)cc1 (centres undefined)	33*	0	0	-19	2	1	5	6
CC(C)(C)OC(=O)NCc1ccc(NC(=O)c2nc[nH]c2C(=O)NCCCNC(=O)c2[nH]cnc2C(=O)Nc2ccc(CNC(=O)OC(C)(C)C)cc2)cc1	31*	4	2	nt	nt	8.7*	3	8
CCN(C(=O)CSc1n[nH]c(-c2cccs2)n1)C1CCS(=O)(=O)C1 (centres undefined)	30*	-1	3	-20	1	-1	-4	-3
CN(C)C(=O)c1cccc(-c2cnc3c(NC=O)cc(-c4cc(F)c(F)c(F)c4)cn23)c1	-7	nt	-1	25	29	4	nt	nt
S=c1[nH]nc(-c2ccccn2)n1/N=C/c1ccc(-c2ccccc2Br)o1	94*	8	3	5	8	-1	58*	126*
COc1ccc(-n2nnnc2/C=C\Nc2ccccc2C(=O)c2ccccc2)cc1	-1	-6	-2	14	2	-1	nt	nt
COc1ccc(-c2csc(C(C)(O)c3ccccc3)n2)cn1 (centres undefined)	2	nt	3	-21	1	-1	nt	nt
CCN1CCc2nc(N)sc2C1	5	-7	7	-24	3	0	nt	nt
COc1ccc(CNC(=O)C2=C(C)C(=O)OC23CCC(C)CC3)cc1 (centres undefined)	10	-10	-5	-18	0	1	nt	nt
Cn1ccsc1=NC(=O)c1ccc(Cl)c([N+](=O)[O-])c1	35*	-2	-3	-2	-1	0	4	-1
Cc1cc(C(=O)COc2cc(F)ccc2[N+](=O)[O-])c(C)n1CC1CCCO1 (centres undefined)	33*	14	2	-3	18	3	12	25
Cc1ccc(NC(=O)COc2coc(CN3CCN(c4ccccc4)CC3)cc2=O)cc1	5	3	-1	-7	1	-2	nt	nt
Cc1ccc(-c2c(CC(=O)O)c(C)nc3sc4c(c23)CCCC4)cc1	29*	11	5	-7	1	-1	2	-1
CC1CCc2ccccc2N1CC(=O)Nc1cccc(S(=O)(=O)N2CCCC2)c1 (centres undefined)	19	3	-2	-2	-1	1	nt	nt
Cc1cc(C(=O)CCl)c(C)n1CCc1ccc(F)cc1	31*	-7	-4	2	5	8	12	33*
COc1ccc(-n2nnnc2S(=O)(=O)CC(=O)N2CCCCC2)cc1	39*	15	3	22	1	-1	6	51*
Cc1cccc(-n2c(O)c(C=Nc3cc(O)ccc3C)c3ccccc3c2=O)n1	31*	5	1	23	11	1	2	0
CCN(CC(=O)Nc1ccc(NC(C)=O)cc1)C(=O)C1CC1	2	nt	0	-2	2	1	nt	nt
O=C(Nc1ccccc1N1CCCCC1)c1ccc(Cl)c([N+](=O)[O-])c1	41*	10	4	-11	6	1	3	51*
Cc1cccc(CCNS(=O)(=O)c2ccc3c(c2)NC(=O)C(C)S3)c1 (centres undefined)	-2	2	6	4	3	5	nt	nt
Cc1c(F)cccc1NS(=O)(=O)c1ccc2c(c1)c(=O)n(C)c(=O)n2C	14	0	0	2	32	-2	nt	nt
CCOC(=O)C1=C(c2ccccc2)NC(=O)NC1c1ccc(OC)c(OC)c1 (centres undefined)	33*	9	6	-7	17	0	-1	-7
O=C(COc1ccccc1)NCC(=O)N1CCCC(C(F)(F)F)C1 (centres undefined)	10	-10	11	-2	1	-2	nt	nt
COC(=O)[C@H](Cc1c[nH]c2ccccc12)NC(=O)NCc1ccc(OC)cc1	37*	-4	1	-5	11	1	-4	1
SMILES	MC4R antag cAMP	B2AR ag	m5-HT2A agonist	TAAR1 antagonist	TAAR1 agonist	MC4R ag barr	cAMP nonselect	MC4R cAMP antag
CC(C)CNc1cccc2c1S(=O)(=O)N[C@@H](C)CO2	nt	nt	nt	-21	6	nt	nt	nt
CN(C)CCCN1C(=O)C(O)=C(C(=O)c2cc3ccccc3o2)C1c1ccccn1 (centres undefined)	33*	-4	-4	3	2	-1	9	26
CCc1ccc(/C=C2/Sc3ccccc3N(CC(=O)NCCCN3CCOCC3)C2=O)cc1	3	28	-17	21	9	7	nt	nt
CC(Sc1ccc2ccccc2n1)C(=O)O (centres undefined)	58*	21	2	-2	12	3	42*	77*
CCC(C)(C)NC(=O)CN(CC1CCCO1)C(=O)CCC(=O)Nc1nccs1 (centres undefined)	35*	0	2	-8	5	0	-4	-6
CC(=O)c1ccc(-n2c(CCC(=O)O)ccc2-c2ccc(C)cc2)cc1	30*	3	-2	nt	nt	-1	1	16
COc1cc(N=Nc2ccc(Br)cc2)cc(C=O)c1O	34*	nt	-5	-1	1	-2	-5	-5
CN(C)S(=O)(=O)c1ccc(-c2csc(N/N=C/c3ccc(O)cc3)n2)cc1	32*	47*	0	77*	27	9.8*	1	29*
Cc1sc2ncnc(Sc3ccccc3C(=O)O)c2c1C	97*	-2	0	-6	-1	0	50*	87*
CCc1nc(SCC(=O)Nc2nc3c(s2)CCCC3)c2ccccc2n1	33*	-16	-1	-13	6	2	17*	47*
O=C(NCc1cccnc1)c1cc(C2CCCCN2C(=O)c2ccccc2)on1 (centres undefined)	3	nt	3	-8	0	1	nt	nt
COC(=O)C1CCN(c2ccc([N+](=O)[O-])cc2)CC1	11	3	8	-4	3	-1	nt	nt
COc1ccc(C)cc1NC(=O)CN1C(=O)c2ccccc2S1(=O)=O	-4	8	-4	5	0	-2	nt	nt
Cn1c(=O)c2sccc2n2c(CCCC(=O)NCc3ccco3)nnc12	3	-3	-1	-1	1	0	nt	nt
Cc1ccc(N(CC(=O)N2CCN(Cc3ccccc3)CC2)S(C)(=O)=O)cc1C	-6	3	-1	-4	8	-2	nt	nt

Screening results: PubChem, several laboratories
